Results from ChEMBL document CHEMBL1125493, “HIV-1 neutralization and tumor cell proliferation inhibition in vitro by simplified analogues of pyrido[4,3,2-mn]thiazolo[5,4-b]acridine marine alkaloids” (J Med Chem, 1992).
pEC50: −log10 of the molar value.

Assays:
[1] = Calu3 lung tumor cell proliferation inhibition by the compound in vitro at a concentration of 0.6 uM.; format: functional, Homo sapiens
In short: (§1)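 Tumor cells grown in RPMI-1640 in 1% agar with 5% fetal bovine serum, exposed to the specified concentrations for 1 week. Viability was assessed against a control given distilled water in place of drug. 5-Fluorouracil served as the positive cytotoxic standard. Results are reported as concentration-dependent cell survival.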

COLO 320DM [2] = assay: COLO 320DM colon tumor cell proliferation inhibition by the compound in vitro at a concentration of 0.6 uM.; format: functional, Homo sapiens; in short: as §1
[3] = Calu3 lung tumor cell proliferation inhibition by the compound in vitro at a concentration of 6.0 uM.; format: functional, Homo sapiens; in short: as §1
[4] = Calu3 lung tumor cell proliferation inhibition by the compound in vitro at a concentration of 60 uM.; format: functional, Homo sapiens; in short: as §1
[5] = tested on: Human immunodeficiency virus 1; assay: Protection of MT-4 lymphocytes by the compound against HIV-1 infectivity in vitro at a concentration of 400 ug/mL (1.4 uM/mL); format: functional
In short: (§2)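 Virus (HIV-1 Molt IIIB, ~2 × 10^4 TCID50) preincubated with compound 1 h at 37 °C, 5% CO2. Then added to MT-4 cells (5 × 10^5 cells/well) and cultured at 37 °C. Trypan blue viability counts taken on days 4 and 7, triplicate at each concentration. Controls were infected and uninfected cells. Reported as % viable (surviving) MT-4 cells.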

[6] = tested on: Human immunodeficiency virus 1; assay: Percent inhibition of HIV-1 binding to H-9 cells at a concentration of 100(ug/mL).; format: functional
In short: (§3)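 HIV-1 Molt IIIB (50 μL) incubated overnight with compound at 100 μg/mL, then with uninfected H-9 cells 2 h at 37 °C. Washed; stained with HIV-positive human serum (1:100) then FITC anti-human IgG (1:10), 30 min at 4 °C each. Formaldehyde-fixed (0.5%) and analysed by flow cytometry for % virus bound and % binding inhibition.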

[7] = tested on: Human immunodeficiency virus 1; assay: Inactivation of HIV-MN strain in MT-4 lymphocytes in vitro at a concentration of 100 ug/mL (0.35 uM/mL).; format: functional
In short: (§4)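 Compound (50 μL) was mixed with 50 μL of HIV-1 Molt IIIB or HIV-MN inoculum in RPMI 1640 for 1 h at room temperature. The mixture was added to 5 × 10^4 MT-4 cells and kept 7 days at 37 °C, 5% CO2. MTT (5.0 mg/mL) was added for 4 h, the reaction was stopped with 0.04 N HCl/2-propanol, and OD was read at 570 nm. % inactivation was calculated from OD relative to uninfected cells and untreated virus, mean of three.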

MCF7 [8] = assay: […] breast tumor cell proliferation inhibition by the compound in vitro at a concentration of 60 uM.; format: functional, Homo sapiens
In short: (§5)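 Breast tumor cells treated with specified compound concentrations in RPMI-1640 in 1% agar with 5% FBS for 1 week. Viability compared with a control given distilled water in place of drug; 5-fluorouracil as standard cytotoxic drug. Reported as concentration-dependent cell survival.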

[9] = tested on: Human immunodeficiency virus 1; assay: Protection of MT-4 lymphocytes by the compound against HIV-1 infectivity in vitro at a concentration of 200 ug/mL (0.70 uM/mL); format: functional; in short: as §2
MCF7 [10] = assay: […] breast tumor cell proliferation inhibition by the compound in vitro at a concentration of 0.6 uM.; format: functional, Homo sapiens; in short: as §5
MT4 [11] = assay: Cytotoxic effect in cultured MT-4 lymphocytes at a concentration of 2 ug/mL (0.0070 uM/mL).; format: functional, Homo sapiens
In short: (§6)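 MT-4 cells at 5 × 10^4 cells/well, 1 mL total, cultured with compound diluted in RPMI 1640 with 10% FBS, 10 mM HEPES, penicillin/streptomycin and 2 mM glutamine, at 37 °C under 5% CO2. Viability was scored by trypan blue exclusion on days 4 and 7, in triplicate, as % viable cells.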

[12] = tested on: Human immunodeficiency virus 1; assay: Protection of MT-4 lymphocytes by the compound against HIV-1 infectivity in vitro at a concentration of 100 ug/mL (0.35 uM/mL); format: functional; in short: as §2
[13] = tested on: Human immunodeficiency virus 1; assay: Percent HIV-1 bound to H-9 cells at a concentration of 100(ug/mL).; format: functional; in short: as §3
[14] = tested on: Human immunodeficiency virus 1; assay: Inactivation of HIV-MoltIIIB strain in MT-4 lymphocytes in vitro at a concentration of 100 ug/mL (0.35 uM/mL).; format: functional; in short: as §4
MCF7 [15] = assay: […] breast tumor cell proliferation inhibition by the compound in vitro at a concentration of 6.0 uM.; format: functional, Homo sapiens; in short: as §5
COLO 320DM [16] = assay: COLO 320DM colon tumor cell proliferation inhibition by the compound in vitro at a concentration of 60 uM.; format: functional, Homo sapiens; in short: as §1
[17] = tested on: Human immunodeficiency virus 1; assay: Inactivation of HIV-MoltIIIB strain in MT-4 lymphocytes in vitro at a concentration of 400 ug/mL (1.4 uM/mL).; format: functional; in short: as §4
MT4 [18] = assay: Cytotoxic effect in cultured MT-4 lymphocytes at a concentration of 10 ug/mL (0.0350 uM/mL).; format: functional, Homo sapiens; in short: as §6
MT4 [19] = assay: Cytotoxic effect in cultured MT-4 lymphocytes at a concentration of 100 ug/mL (0.3500 uM/mL).; format: functional, Homo sapiens; in short: as §6
[20] = tested on: Human immunodeficiency virus 1; assay: Inhibitory effect (100 uM) against HIV-1 in human peripheral blood monocyte cells(PBMC) (EC50 ->28.6 ug/mL); format: functional
[21] = tested on: Human immunodeficiency virus 1; assay: Inactivation of HIV-MN strain in MT-4 lymphocytes in vitro at a concentration of 400 ug/mL (1.40 uM/mL).; format: functional; in short: as §4
[22] = tested on: Human immunodeficiency virus 1; assay: Inactivation of HIV-MN strain in MT-4 lymphocytes in vitro at a concentration of 200 ug/mL (0.70 uM/mL).; format: functional; in short: as §4
[23] = tested on: Human immunodeficiency virus 1; assay: Inhibitory effect against HIV-1 induced cytopathic effects(HIV-1 neutralization) in MT-4 lymphocytes at a concentration of 100 ug/mL (0.3500 uM/mL).; format: functional
In short: (§7)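 HIV-1 Molt IIIB (~2 × 10^4 TCID50 in 100 μL) preincubated 1 h at 37 °C with a single compound dose, then added to MT-4 cells (5 × 10^5 cells/well, 1 mL). Cultured at 37 °C, 5% CO2. Viable cells counted by trypan blue exclusion on days 4 and 7. Triplicates; % viable cells. Controls: infected cells (positive), uninfected cells (negative).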

COLO 320DM [24] = assay: COLO 320DM colon tumor cell proliferation inhibition by the compound in vitro at a concentration of 6.0 uM.; format: functional, Homo sapiens; in short: as §1
[25] = tested on: Human immunodeficiency virus 1; assay: Inactivation of HIV-MoltIIIB strain in MT-4 lymphocytes in vitro at a concentration of 200 ug/mL (0.70 uM/mL).; format: functional; in short: as §4
COLO 320DM [26] = assay: COLO 320DM colon tumor cell proliferation inhibition by the compound in vitro at a concentration of 70 uM.; format: functional, Homo sapiens
In short: (§8)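 Tumor cells grown in RPMI-1640 in 1% agar with 5% fetal bovine serum, exposed to set compound concentrations for 1 week. Viability scored against a control given distilled water in place of drug. 5-fluorouracil served as reference cytotoxic drug. Reported as concentration-dependent cell survival.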

MCF7 [27] = assay: […] breast tumor cell proliferation inhibition by the compound in vitro at a concentration 70 of uM; format: functional, Homo sapiens; in short: as §8
MCF7 [28] = assay: […] breast tumor cell proliferation inhibition by the compound in vitro at a concentration of 0.7 uM.; format: functional, Homo sapiens; in short: as §8
[29] = Calu3 lung tumor cell proliferation inhibition by the compound in vitro at a concentration of 7.0 uM.; format: functional, Homo sapiens; in short: as §8
COLO 320DM [30] = assay: COLO 320DM colon tumor cell proliferation inhibition by the compound in vitro at a concentration of 7.0 uM.; format: functional, Homo sapiens; in short: as §8
MCF7 [31] = assay: […] breast tumor cell proliferation inhibition by the compound in vitro at a concentration 7.0 of uM; format: functional, Homo sapiens; in short: as §8
COLO 320DM [32] = assay: COLO 320DM colon tumor cell proliferation inhibition by the compound in vitro at a concentration of 0.7 uM.; format: functional, Homo sapiens; in short: as §8
[33] = Calu3 lung tumor cell proliferation inhibition by the compound in vitro at a concentration of 0.7 uM.; format: functional, Homo sapiens; in short: as §8
[34] = Calu3 lung tumor cell proliferation inhibition by the compound in vitro at a concentration of 70 uM.; format: functional, Homo sapiens; in short: as §8
[35] = tested on: Human immunodeficiency virus 1; assay: Inhibitory effect against HIV-1 induced cytopathic effects(HIV-1 neutralization) in MT-4 lymphocytes at a concentration of 100 ug/mL (0.2000 uM/mL).; format: functional; in short: as §7
MT4 [36] = assay: Cytotoxic effect in cultured MT-4 lymphocytes at a concentration of 100 ug/mL (0.2000 uM/mL).; format: functional, Homo sapiens; in short: as §6
MT4 [37] = assay: Cytotoxic effect in cultured MT-4 lymphocytes at a concentration of 2 ug/mL (0.0040 uM/mL).; format: functional, Homo sapiens; in short: as §6
MT4 [38] = assay: Cytotoxic effect in cultured MT-4 lymphocytes at a concentration of 10 ug/mL (0.0200 uM/mL).; format: functional, Homo sapiens; in short: as §6
[39] = tested on: Human immunodeficiency virus 1; assay: Protection of MT-4 lymphocytes by the compound against HIV-1 infectivity in vitro at a concentration of 0.008 ug/mL (0.00003 uM/mL); format: functional; in short: as §2
[40] = tested on: Human immunodeficiency virus 1; assay: Protection of MT-4 lymphocytes by the compound against HIV-1 infectivity in vitro at a concentration of 0.016 ug/mL (0.00006 uM/mL); format: functional; in short: as §2
[41] = tested on: Human immunodeficiency virus 1; assay: Protection of MT-4 lymphocytes by the compound against HIV-1 infectivity in vitro at a concentration of 0.032 ug/mL ([…] uM/mL); format: functional; in short: as §2
[42] = tested on: Human immunodeficiency virus 1; assay: microbe, parasite or virus in culture

## O=C([O-])CSc1ccc2nc3ccccc3c(O)c2c1.[Na+]
[1]
  Viability: 113%
COLO 320DM [2]
  Viability: 110%
[3]
  Viability: 48%
[4]
  Viability: 0%
[5]
  Survival: 84.2%
[6]
  Inhibition: 32.7%
[7]
  Inactivation: 13.1%
MCF7 [8]
  Viability: 0%
[9]
  Survival: 81.4%
MCF7 [10]
  Viability: 85%
MT4 [11]
  Viability: 96.7%
[12]
  Survival: 72.7%
[13]
  Bound: 22.4%
[14]
  Inactivation: 21%
MCF7 [15]
  Viability: 19%
COLO 320DM [16]
  Viability: 0%
[17]
  Inactivation: 74.3%
MT4 [18]
  Viability: 93.3%
MT4 [19]
  Viability: 92.6%
[20]
  Inhibition: 31%
[21]
  Inactivation: 25%
[22]
  Inactivation: 40.5%
[23]
  Viability: 70.9%
COLO 320DM [24]
  Viability: 41%
[25]
  Inactivation: 100%

## O=c1[nH]cc(F)c(=O)[nH]1 [FLUOROURACIL]
COLO 320DM [26]
  Viability: 2%
MCF7 [27]
  Viability: 5%
MCF7 [28]
  Viability: 29%
[29]
  Viability: 32%
COLO 320DM [30]
  Viability: 5%
MCF7 [31]
  Viability: 10%
COLO 320DM [32]
  Viability: 79%
[33]
  Viability: 80%
[34]
  Viability: 17%

## CCN(CC)CCCC(C)Nc1c2ccc(Cl)cc2nc2ccc(OC)cc12.Cl.Cl (configuration not stated) [QUINACRINE DIHYDROCHLORIDE]
[35]
  Viability: 0%
MT4 [36]
  Viability: 82.1%
MT4 [37]
  Viability: 93.6%
MT4 [38]
  Viability: 88.2%

## Cc1cn([C@H]2C[C@H](N=[N+]=[N-])[C@@H](CO)O2)c(=O)[nH]c1=O [ZIDOVUDINE]
[39]
  Survival: 74.3%
[40]
  Survival: 79.4%
[41]
  Survival: 78.3%
[42]
  pEC50: 8.40
